In ChEMBL document CHEMBL1268807, “Discovery of small molecule inhibitors of the PH domain leucine-rich repeat protein phosphatase (PHLPP) by chemical and virtual screening” (J Med Chem, 2010):
Activity calls are given as the source filed them. The rule behind the calls is not given here.

Key:
[1] = system: HT-29 (Homo sapiens); assay: Inhibition of PHLPP in human HT29 cells assessed as increase of phosphorylation of Akt on Ser 473 at 100 to 250 uM after 24 hrs by immunoblotting relative to control
[2] = Inhibition of PHLPP in human […] cells assessed as increase of phosphorylation of FoxO1/3alpha on Thr 24/32 at 100 to 250 uM after 24 hrs by immunoblotting; type: cell-based
Method in brief: (§1)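 HT29 colon cells kept in DMEM with 5% FBS were given compounds (100 or 250 μM, DMSO vehicle) for 24 h, then lysed on ice. […] Densitometry normalized to actin and expressed relative to control lanes; three experiments, mean ± SEM.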

[3] = Inhibition of PHLPP in human […] cells assessed as increase of phosphorylation of GSK3 alpha/beta on Ser21/9 at 100 to 250 uM after 24 hrs by immunoblotting; type: cell-based
Method in brief: as §1

[4] = target: T1, PH domain leucine-rich repeat-containing protein phosphatase 2 (Homo sapiens, UniProt Q6ZVD8); assay: Inhibition of PHLPP2 phosphatase domain expressed in Escherichia coli
T1 sequence (Q6ZVD8 whole entry): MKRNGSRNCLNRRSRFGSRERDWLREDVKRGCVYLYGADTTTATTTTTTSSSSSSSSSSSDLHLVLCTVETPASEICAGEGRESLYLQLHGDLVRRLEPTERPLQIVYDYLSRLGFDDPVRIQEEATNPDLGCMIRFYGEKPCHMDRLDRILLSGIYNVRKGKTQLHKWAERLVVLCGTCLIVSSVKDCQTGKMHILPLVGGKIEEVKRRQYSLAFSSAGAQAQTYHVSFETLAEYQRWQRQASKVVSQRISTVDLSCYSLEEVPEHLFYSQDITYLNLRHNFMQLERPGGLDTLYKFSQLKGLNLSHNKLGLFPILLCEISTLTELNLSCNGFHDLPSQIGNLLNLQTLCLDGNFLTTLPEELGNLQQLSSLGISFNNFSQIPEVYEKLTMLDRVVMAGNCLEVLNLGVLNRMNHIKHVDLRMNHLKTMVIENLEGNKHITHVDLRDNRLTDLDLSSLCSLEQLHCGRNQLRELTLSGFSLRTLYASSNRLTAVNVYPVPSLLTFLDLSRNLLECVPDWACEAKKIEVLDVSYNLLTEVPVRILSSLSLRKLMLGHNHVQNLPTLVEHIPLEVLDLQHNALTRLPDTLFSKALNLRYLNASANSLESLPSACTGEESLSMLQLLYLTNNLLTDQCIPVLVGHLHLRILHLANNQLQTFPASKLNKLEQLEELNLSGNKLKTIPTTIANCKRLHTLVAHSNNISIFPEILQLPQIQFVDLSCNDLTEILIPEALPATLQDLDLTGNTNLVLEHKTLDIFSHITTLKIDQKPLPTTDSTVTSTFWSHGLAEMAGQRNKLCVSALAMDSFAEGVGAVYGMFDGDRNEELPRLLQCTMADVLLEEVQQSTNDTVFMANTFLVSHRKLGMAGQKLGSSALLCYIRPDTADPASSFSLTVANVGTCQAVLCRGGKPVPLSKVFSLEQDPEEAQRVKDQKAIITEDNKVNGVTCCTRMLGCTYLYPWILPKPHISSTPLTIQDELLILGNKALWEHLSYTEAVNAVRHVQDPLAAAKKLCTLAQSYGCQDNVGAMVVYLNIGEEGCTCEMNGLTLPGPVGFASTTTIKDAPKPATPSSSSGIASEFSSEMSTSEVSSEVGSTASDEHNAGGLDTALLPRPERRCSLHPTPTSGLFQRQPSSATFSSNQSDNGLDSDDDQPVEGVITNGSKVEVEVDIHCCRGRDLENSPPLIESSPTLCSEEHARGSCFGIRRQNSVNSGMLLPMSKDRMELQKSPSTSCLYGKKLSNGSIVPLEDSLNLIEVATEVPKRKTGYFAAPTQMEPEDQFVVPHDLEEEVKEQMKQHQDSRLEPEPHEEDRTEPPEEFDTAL
Method in brief: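 A405 was followed over time, slope taken, no-enzyme background subtracted. Inhibitor at seven concentrations versus DMSO (100%); fit to eq 1, IC50 = −C0 ln(1/2).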

[5] = system: HT-29; assay: Cytotoxicity against human HT-29 cells at 100 uM after 24 hrs; type: cell-based; conditions: ht-29, 24 h
[6] = system: HT20; assay: Inhibition of PHLPP in human […] cells assessed as increase of phosphorylation of Akt on Ser 473 at 100 to 250 uM after 24 hrs by immunoblotting relative to control; type: cell-based
Method in brief: as §1

[7] = system: HT20; assay: Inhibition of PHLPP in human […] cells assessed as increase of phosphorylation of FoxO1/3alpha on Thr 24/32 at 100 uM after 24 hrs by immunoblotting; type: cell-based
Method in brief: as §1

[8] = system: HT20; assay: Inhibition of PHLPP in human […] cells assessed as increase of phosphorylation of GSK3 alpha/beta on Ser21/9 at 100 uM after 24 hrs by immunoblotting; type: cell-based
Method in brief: as §1

[9] = system: HT20; assay: Inhibition of PHLPP in human […] cells assessed as increase of phosphorylation of Akt on Ser 473 at 100 uM after 24 hrs by immunoblotting; type: cell-based
Method in brief: as §1

[10] = Inhibition of protein phosphatase 1 at 10 uM
Method in brief: (§2)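 PP1, PP2B or PP2Cα phosphatase domain with 8 mM pNPP in each enzyme's optimal buffer. Compound added; activity taken from A405 and expressed relative to DMSO control. At least three experiments, mean ± SEM.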

[11] = target: Serine/threonine protein phosphatase PP2B-alpha catalytic subunit (Homo sapiens) (UniProt P16298); assay: Inhibition of protein phosphatase 2B at 10 uM
Method in brief: as §2

[12] = target: T2, Protein phosphatase 1A (Homo sapiens) (UniProt P35813); assay: Inhibition of PP2Calpha at 10 uM
T2 sequence (whole entry): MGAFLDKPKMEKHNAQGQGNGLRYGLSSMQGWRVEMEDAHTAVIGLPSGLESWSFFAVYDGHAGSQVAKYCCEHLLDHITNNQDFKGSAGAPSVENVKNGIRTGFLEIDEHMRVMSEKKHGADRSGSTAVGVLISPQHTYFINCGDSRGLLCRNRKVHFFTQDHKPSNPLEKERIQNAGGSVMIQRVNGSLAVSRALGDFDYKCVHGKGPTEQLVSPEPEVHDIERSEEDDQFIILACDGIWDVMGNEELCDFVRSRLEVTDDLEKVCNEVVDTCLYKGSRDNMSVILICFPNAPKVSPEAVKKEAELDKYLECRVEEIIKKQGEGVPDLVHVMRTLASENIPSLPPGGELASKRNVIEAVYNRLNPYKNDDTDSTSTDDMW
Method in brief: as §2

[13] = Inhibition of protein phosphatase 1 at 100 uM
Method in brief: as §2

[14] = target: T2, Protein phosphatase 1A (Homo sapiens); assay: Inhibition of PP2Calpha at 100 uM
Method in brief: as §2

[15] = system: COS-7; assay: Inhibition of PHLPP expressed in 24 hrs serum starved Cos7 cells assessed as half maximal increase of phosphorylation of Akt substrate after 30 mins by immunoblotting; type: cell-based; conditions: in the assay text read “after 35 mins” for “after 30 mins”
Method in brief: (§3)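 COS 7 cells serum-starved 24 h in serum-free DMEM, then exposed 35 min at 37 °C to inhibitor over 4−400 or 3−300 μM; DMSO control. Lysates were immunoblotted for pSer473, pThr308, phospho-Akt-substrate motif, and actin. Densitometry normalized to actin and to DMSO (set to 1), fit to eq 2; four separate experiments, mean ± SEM.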

[16] = system: COS-7; assay: Inhibition of PHLPP expressed in 24 hrs serum starved Cos7 cells assessed as half maximal increase of phosphorylation on Thr308 after 30 mins by immunoblotting; type: cell-based; conditions: in the assay text read “after 35 mins” for “after 30 mins”
Method in brief: as §3

[17] = Inhibition of PHLPP expressed in 24 hrs serum starved Cos7 cells assessed as increase of Akt phosphorylation after 30 mins by immunoblotting; conditions: COS-7
[18] = target: T3, PH domain leucine-rich repeat-containing protein phosphatase 2 (Homo sapiens) (UniProt Q6ZVD8); conditions: 10 uM
T3 sequence (whole entry): T1 sequence (Q6ZVD8 whole entry)

[19] = system: COS-7; assay: Induction of apoptosis assessed as basal level of apoptotic cells in african green monkey COS7 cells at 50 uM after 24 hrs by trypan blue exclusion assay

| Structure (SMILES) | inhibition [1] | other results |
| --- | --- | --- |
| NS(=O)(=O)c1ccc(/N=N/c2ncccc2O)cc1 | Active | – |
| Cc1ccc(/N=N/c2c(N)c(C)cc(/N=N/c3ccc(/N=N/c4ccc(O)c(C(=O)O)c4)cc3)c2N)c(S(=O)(=O)O)c1 | Active | – |
| Cc1cc(/N=N/c2ccc(/N=N/c3ccc(O)c(C(=O)O)c3)cc2)c(N)cc1N | Active | inhibition [2]: Active; inhibition [3]: Active; IC50 [4]: 3.75 µM |
| Nc1nc(SCc2ccccc2)c2ncn(Cc3ccccc3)c2n1 | Active | – |
| COc1ccc2nc3cc(Cl)ccc3c(Nc3ccc(C(=O)O)c(O)c3)c2c1 | Active | – |
| COc1ccc2nc3cc(Cl)ccc3c(Nc3ccc(C(=O)O)cc3)c2c1 | Active | inhibition [2]: Active; inhibition [3]: Active |
| Cc1cc(/N=N/c2ccc(/N=N/c3ccc(S(=O)(=O)O)cc3)cc2)cc(C(=O)O)c1O | Active | – |
| CS(=O)(=O)c1cc2ccc(Nc3ccccc3)cc2c(O)c1/N=N/c1ccc(-c2ccc(/N=N/c3ccc(O)c(C(=O)O)c3)cc2)cc1 | Active | – |
| CN(C)CCOC(=O)c1ccc(N)cc1 | Active | – |
| COc1cc(NCCC2CCCCN2)c2ncccc2c1 (centres undefined) | Active | inhibition [2]: Active; inhibition [3]: Active; Activity [5]: Toxic |
| Nc1cc(S(=O)(=O)O)cc2cc(S(=O)(=O)O)c(/N=N/c3ccc(S(=O)(=O)c4ccc(/N=N/c5c(O)ccc6cccc(S(=O)(=O)O)c56)cc4)cc3)c(O)c12 | Active | – |
| O=C(O)c1c(O)c(/N=N/c2ccc(S(=O)(=O)Nc3ccccn3)cc2)cc2ccccc12 | Active | – |
| COc1cc(-c2ccc(/N=N/c3c(S(=O)(=O)O)cc4cc(N)ccc4c3O)c(OC)c2)ccc1/N=N/c1cc(S(=O)(=O)O)c2ccccc2c1O | Active | – |
| CN(C)c1ccc(C(c2ccc(N(C)C)cc2)c2ccc([N+](=O)[O-])cc2)cc1 | Active | – |
| C[C@]12CC[C@H]3[C@@H](CCC4=CC(=O)CC[C@@]43C)[C@@H]1CC[C@@H]2C(=O)COS(=O)(=O)c1ccc(Br)cc1 | – | inhibition [6]: Active |
| CS(=O)(=O)c1cc2cc(Nc3ccccc3)ccc2c(O)c1/N=N/c1ccc(-c2ccc(/N=N/c3ccc(O)c(C(=O)O)c3)cc2)cc1 | Active | – |

| Structure (SMILES) | inhibition [1] | other results |
| --- | --- | --- |
| CS(=O)(=O)c1ccc2c(/N=N/c3ccc(-c4ccc(/N=N/c5ccc(N)c6cc(S(=O)(=O)O)ccc56)cc4)cc3)ccc(N)c2c1 | Active | – |
| COc1cc(/N=N/c2ccc(S(=O)(=O)O)cc2)ccc1/N=N/c1ccc(O)c(C(=O)O)c1 | Active | – |
| S=C(Nc1ccc2cn[nH]c2c1)Nc1ccc2cn[nH]c2c1 | Active | – |
| COc1ccc(NCc2c(O)ccc3ccccc23)cc1 | – | inhibition [7]: Active; inhibition [8]: Active; inhibition [9]: inactive |
| O=C(O)c1c(O)c(/N=N/c2ccc(S(=O)(=O)Nc3nccs3)cc2)cc2ccccc12 | Active | – |
| O=C(O)c1cc(/N=N/c2ccc(S(=O)(=O)Nc3nccs3)cc2)ccc1O | Active | – |
| Nc1cc(N)c(/N=N/c2ccc(S(=O)(=O)O)cc2)cc1/N=N/c1ccc(-c2ccc(/N=N/c3ccc(O)c(C(=O)O)c3)cc2)cc1 | Active | – |
| O=S(=O)(O)c1ccc(-c2nnc(-c3ccccn3)nc2-c2ccc(S(=O)(=O)O)o2)o1 | Active | – |
| CC(=O)Nc1ccc(Nc2cc(S(=O)(=O)O)c(N)c3c2C(=O)c2ccccc2C3=O)cc1 | Active | – |
| Cc1cc(-c2ccc(/N=N/c3c(S(=O)(=O)O)cc4cc(S(=O)(=O)O)cc(N)c4c3O)c(C)c2)ccc1/N=N/c1cc(S(=O)(=O)O)c2ccccc2c1O | Active | – |
| Nc1c(/N=N/c2ccc(-c3ccc(/N=N/c4cc(S(=O)(=O)O)c5ccccc5c4N)cc3)cc2)cc(S(=O)(=O)O)c2ccccc12 | Active | – |
| O=C(O)C1CCCCC1c1c2ccc(=O)c(O)c-2oc2c(O)c(O)ccc12 (centres undefined) | Active | IC50 [4]: 10 µM |
| NS(=O)(=O)c1ccc(/N=N/c2ccc(O)c(C(=O)O)c2)cc1 | Active | – |
| O=C1c2ccccc2-c2cc([N+](=O)[O-])c([N+](=O)[O-])cc21 | Active | – |
| Nc1c(S(=O)(=O)O)cc(Nc2cccc(S(N)(=O)=O)c2)c2c1C(=O)c1ccccc1C2=O | Active | inhibition [2]: Active; inhibition [3]: Active; inhibition [10]: inactive; inhibition [11]: inactive; inhibition [12]: inactive; inhibition [13]: 50%; inhibition [14]: 50%; Activity [15]: 36.4 µM; Activity [16]: 132 µM; IC50 [17]: 30 µM; inhibition [18]: 80%; basal apoptotic cells [19]: 12% |
